From article PMC5447658 (Translational Oncology, 2017)

Key:
HER2 = conditions: cited from earlier work
HER2 (SKBR3 cells) = HER2 (SKBR3 cells) (Homo sapiens, UniProt P04626); test: In vitro receptor competitive binding assay; conditions: TP1623 0-500 nmol/L, 30 minutes at 4°C, then tracer 2 h at 4°C
How it was run: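 SKBR3 cells at 2–4 × 10^4/well were seeded the day before. Unlabelled test compound was added at 0, 1, 5, 25, 50 and 500 nmol/L final, in triplicate, for 30 min at 4°C. 99mTc tracer (462 KBq/0.1 μg) followed for 2 h at 4°C. Cells were washed three times in ice-cold PBS, trypsin-digested and gamma-counted. Count was plotted against competitor concentration.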

| Sequence | affinity for HER2 (HER2) | competitive inhibition of binding of 99mTc-TP1623 to HER2 (HER2 (SKBR3 cells)) |
| --- | --- | --- |
| YCFPDEEGACY | high affinity | – |
| G (D) AGG-Aba-YCFPDEEGACY-NH2 [TP1623] | – | could competitively inhibit the binding |
